Tests used:
Format in all cases: functional
Details in all cases: Homo sapiens
RXF 393 = assay: Antitumor activity against RXF393 cells
[1] = Antitumor activity against LOX IMV1 cells
SNB-75 = assay: Antitumor activity against SNB75 cells
Method in brief: (§1)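 Tested in the NCI 60-human-tumour-cell-line panel at five concentrations, in 10-fold dilutions from 10^-4 to 10^-8 M. Three parameters were taken from the dose-response data, each as log10 of the molar concentration: GI50 (50% net growth inhibition), TGI (total growth inhibition) and LC50 (50% net cell death).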

MDA-MB-435 = assay: Antitumor activity against MDA-MB-435 cells
Hs-578T = assay: Antitumor activity against HS578T cells
T47D = assay: Antitumor activity against T47D cells; method in brief: as §1
UACC-257 = assay: Antitumor activity against UACC257 cells; method in brief: as §1
U-251 = assay: Antitumor activity against U251 cells; method in brief: as §1
SF-295 = assay: Antitumor activity against SF295 cells
OVCAR-8 = assay: Antitumor activity against OVCAR8 cells
SW-620 = assay: Antitumor activity against SW620 cells; method in brief: as §1
[2] = Antitumor activity against MALME 3M cells
COLO 205 = assay: Antitumor activity against COLO205 cells
[3] = Antitumor activity against NCI-H322 cells
MCF7 = assay: Antitumor activity against MCF7 cells
M14 = assay: Antitumor activity against M14 cells
OVCAR-3 = assay: Antitumor activity against OVCAR-3 cells
HOP-92 = assay: Antitumor activity against HOP92 cells
K562 = assay: Antitumor activity against K562 cells
NCI-H460 = assay: Antitumor activity against NCI-H460 cells
[4] = read-out: Log LC50 (the source's name) (converted)

In the case of O=C(NNS(=O)(=O)c1ccc(F)cc1)c1cccnc1Nc1ccc(Cl)cc1Cl, the GI50 (RXF 393) is reported as 11.5 µM, the LC50 (RXF 393) is reported as 66.1 µM and the TGI (RXF 393; read-out: Log TGI (converted)) is reported as 27.5 µM. The GI50 [1] was 32.4 µM, the LC50 [1] was over 100 µM and the TGI ([1]; read-out: Log TGI (converted)) was over 100 µM. The GI50 (SNB-75) was 25.7 µM, the CC50 (SNB-75; [4]) was over 100 µM and the TGI (SNB-75; read-out: Log TGI (converted)) was over 100 µM. The GI50 (MDA-MB-435) was 85.1 µM, the LC50 (MDA-MB-435) was over 100 µM and the TGI (MDA-MB-435; read-out: Log TGI (converted)) was over 100 µM. For the same molecule, the GI50 (Hs-578T) was 28.2 µM, the CC50 (Hs-578T; [4]) was over 100 µM and the TGI (Hs-578T; read-out: Log TGI (converted)) was over 100 µM. The GI50 (T47D) was 18.6 µM, the CC50 (T47D; [4]) was over 100 µM and the TGI (T47D; read-out: Log TGI (converted)) was over 97.7 µM. The GI50 (UACC-257) was 11.7 µM, the LC50 (UACC-257) was over 100 µM and the TGI (UACC-257; read-out: Log TGI (converted)) was 52.5 µM. The GI50 (U-251) was 28.8 µM, the LC50 (U-251) was over 100 µM and the TGI (U-251; read-out: Log TGI (converted)) was over 100 µM. The GI50 (SF-295) was 37.2 µM, the CC50 (SF-295; [4]) was over 100 µM and the TGI (SF-295; read-out: Log TGI (converted)) was over 100 µM. The GI50 (OVCAR-8) was 26.9 µM, the CC50 (OVCAR-8; [4]) was over 100 µM and the TGI (OVCAR-8; read-out: Log TGI (converted)) was over 100 µM. It also gave a GI50 (SW-620) of 28.8 µM, a CC50 (SW-620; [4]) of over 100 µM and a TGI (SW-620; read-out: Log TGI (converted)) of over 100 µM. The GI50 [2] was 34.7 µM, the CC50 [2, 4] was over 100 µM and the TGI ([2]; read-out: Log TGI (converted)) was over 100 µM. The GI50 (COLO 205) was 16.2 µM, the LC50 (COLO 205) was over 100 µM and the TGI (COLO 205; read-out: Log TGI (converted)) was 51.3 µM. It also gave a GI50 [3] of 30.9 µM, a CC50 [3, 4] of over 100 µM and a TGI ([3]; read-out: Log TGI (converted)) of over 100 µM. For the same molecule, the GI50 (MCF7) was 31.6 µM, the LC50 (MCF7) was over 100 µM and the TGI (MCF7; read-out: Log TGI (converted)) was over 100 µM. It also gave a GI50 (M14) of 46.8 µM, an LC50 (M14) of over 100 µM and a TGI (M14; read-out: Log TGI (converted)) of over 100 µM. For the same molecule, the GI50 (OVCAR-3) was 29.5 µM, the CC50 (OVCAR-3; [4]) was over 100 µM and the TGI (OVCAR-3; read-out: Log TGI (converted)) was 95.5 µM. The GI50 (HOP-92) was 15.5 µM, the CC50 (HOP-92; [4]) was 85.1 µM and the TGI (HOP-92; read-out: Log TGI (converted)) was 36.3 µM. It also gave a GI50 (K562) of 20 µM, an LC50 (K562) of over 100 µM and a TGI (K562; read-out: Log TGI (converted)) of 83.2 µM. The GI50 (NCI-H460) was 31.6 µM and the LC50 (NCI-H460) was over 100 µM.
